Compound activity as filed in PubChem BioAssay.
A selection: hits, their analogues and other compounds. The true share with any hit is near 3%.
T cruzi repl – T. cruzi replication inhibition | T. cruzi beta-gal in NIH3T3, luminescence, 90 h | inhibition, % (concentration not given with the values) | 1.4% of 300,000 active;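 active means mean inhibition across valid replicates above about 55%, limit read from the data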;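 further: signal also drops with host cell toxicity which is not excluded here; 0% = plate median of DMSO wells and 100% = zero luminescence signal; higher percent means less beta-gal luminescence so fewer parasites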
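compound dosing = single 50 nL compound addition per well in DMSO | material = NIH/3T3 host cells with β-galactosidase reporter T. cruzi | input = 5,000 host fibroblasts per well | timing = ≥90 h infection period, 3 h prior cell attachment | read-out basis = percent inhibition of parasite-derived β-gal signal | detection = GalScreen β-gal luminescence, detergent lysis, 60 min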
PfHsp90 yeast 2 – inhibits growth of yeast expressing Plasmodium falciparum Hsp90; S. cerevisiae expressing PfHsp90, BacTiter-Glo ATP, 48 h; yeast lacking PDR1 and PDR3 efflux regulators; inhibition, % at 9.4 µM; 0.32% of 310,000 active;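 active means every replicate shows inhibition above about 80%, whatever the replicate mean, limit read from the data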;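 further: 0% = DMSO neutral controls and 100% = 20 µM radicicol positive controls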
Glyco luc inh – blocks N-linked glycosylation in D54 reporter cells; D54 ERlucT glycosylation luciferase reporter, 24 h; percent of 100 nM tunicamycin response; reporter increase, % at 12.5 µM; 0.23% of 360,000 active;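 active means mean luciferase reporter signal, scaled so untreated is 0 and the glycosylation-blocking control 100, at or above a set limit in every replicate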;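 further: luciferase carries N-glycosylation sites so blocking glycosylation raises the light; 0% = median of neutral control wells and 100% = median of 100 nM tunicamycin wells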
PvdQ inh – P. aeruginosa PvdQ acylase inhibition; purified PvdQ acylase, fluorescence plate reader; inhibition, % at 10 µM; 0.063% of 340,000 active; in the data active means inhibition above about 30%, passing the limit was not always enough;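 further: 0% = vehicle neutral wells and 100% = reference inhibitor wells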
CaV13 FRET inh – Primary screen for inhibitors of IQ motif and Ca2+-dependent inactivation inhibitor domain binding in CACNA1D, Förster resonance energy transfer in living cells, … | 0.098% of 340,000 active | inhibition, % at 12.3 µM | AID 743397 | HEK cells, CFP/YFP FRET ICDI-IQ, plate reader, 10 min; percent FRET-ratio fall versus neutral wells;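 active means mean replicate inhibition of at least 30% and at least 1% of replicates passing that level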;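 further: 0% = median of the neutral control wells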
HSF-1 act – increases HSF-1 driven luciferase reporter signal. 1.7% of 300,000 active. activation, % at 9 µM. NIH3T3-HGL HSF-1 luciferase reporter, MG132, 8 h; 100% = twice DMSO control signal;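 active means mean replicate activation of at least 50% with a set share of replicates each reaching 50%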;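 further: 0% = median of the neutral control wells and 100% = twice that signal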
Active calls of the source: *; ? = inconclusive; . = no result shown.

SMILES	T cruzi repl	PfHsp90 yeast 2	Glyco luc inh	PvdQ inh	CaV13 FRET inh	HSF-1 act
N#Cc1ccc(S(=O)(=O)N2CCCc3nc(-c4ccc(F)cc4)ccc32)cc1	.	.	.	.	-10	.
CC(C)(C)S(=O)N1Cc2cc(C(=O)NCC(F)(F)F)nc(-c3cccc(-c4cccc(F)c4)c3)c2[C@@H]1CCO (some centres undefined)	.	.	23	.	-5	.
CC1(C(=O)NS(=O)(=O)Cc2cccc(Cl)c2)CCN1C(=O)CC1CCCC1 (centres undefined)	.	.	-1	.	-10	.
COc1ccc(Cc2nnc(SCC(=O)Nc3ccc(N4CCOCC4)cc3)o2)cc1	5	12	0	-5	-2	61*
C(=N\Nc1nc2ccccc2[nH]1)/c1c[nH]c2ccccc12	?	17	?	1	-7	309*
CC(=O)Nc1ccc(SCC(=O)Nc2ccccc2N2CCOCC2)cc1	.	.	-10	-15	-6	.
COc1ccc(C(=O)/C=C/c2ccc(OCc3ccccc3)cc2)cc1CSCC(=O)O	-4	-89	1	11	-5	55*
COC(=O)c1cc2c(c3c4cc(C)ccc4n(S(=O)(=O)c4ccc(OC)cc4)c13)C(=O)N(Cc1ccccc1OC)C2	.	.	.	.	-7	.
COc1ccc([N+](=O)[O-])c(S(=O)(=O)c2ccccc2)n1	20	.	-19	.	-18	-10
Cc1cccc(OCC(=O)Nc2nc3ccc([N+](=O)[O-])cc3s2)c1	-6	-28	1	-21	.	9
CCN(CC)S(=O)(=O)c1ccc2c(c1)nc(SCC(=O)NC1CC1)n2-c1ccccc1OC	13	-4	0	-14	.	56*
O=C(Cn1ncc(Cl)c(Cl)c1=O)N1CCN(Cc2ccccc2)CC1	67*	6	14	-15	-1	55*
COc1ccccc1CNC(=O)c1csc(Cc2ccc(Cl)cc2)n1	13	-50	-5	-9	-6	100*
O=C(CSc1nc2cc(Cl)ccc2s1)N1CCN(C(=O)c2ccco2)CC1	-6	-11	0	3	.	15
Cc1onc(-c2c(F)cccc2Cl)c1C(=O)O/N=C(\N)c1ccc([N+](=O)[O-])o1	60*	-8	11	-1	-7	32
O=C(Nc1nc2c(F)cc(F)cc2s1)C1CC1	58*	-5	0	18	-7	31
Cc1ccc(Cl)cc1-n1c(SCC(=O)NCCC2=CCCCC2)nc2n[nH]c(C)c2c1=N	31	-16	12	-18	-15	56*
Cc1[nH]nc2c1C(c1ccc(-c3ccccc3C#N)o1)C(C#N)=C(N)O2 (centres undefined)	-7	-1	25*	-2	.	17
Cc1csc(NC(=O)CSc2nc3ccccc3c3c2CCCC3)n1	-3	-1	-10	-6	-5	58*
Cc1ccc(S(=O)(=O)NC(=O)C2(C)CCN2C(=O)Cc2cccs2)nc1 (centres undefined)	.	.	1	.	-4	.
C[C@@H](CO)NC(=O)c1[nH]cnc1C(=O)Nc1cccc(Cl)c1	.	.	2	.	-5	.
NC(c1csc(Nc2cnccn2)n1)c1ccccc1Cl (centres undefined)	.	.	0	.	-9	.
Cc1ccc(NC(=O)/C=C/C(=O)O)c([N+](=O)[O-])c1	-10	30	1	-10	-7	24
COc1ccc2c(n1)Sc1nc3ccccc3nc1N2	-5	89*	2	-1	-95	55*
O=[N+]([O-])c1ccc2c(c1)nc1n2CCN(C2CCCCC2)C1	16	-1	-1	-10	-4	53*
CCOc1cc(S(=O)(=O)NCCc2ccc(OC)c(OC)c2)c(OCC)cc1-n1cnnn1	12	.	1	-9	.	-1
